High-throughput results (PubChem BioAssay)
IEC-6 tox-1: IEC-6 cytotoxicity, counter-screen for KLF5 inhibitors; luminescence viability; inhibition, % at 5 µM; hit rate 0.78% among 290,000;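 also: 0% = plate median of test compound wells and 100% = cytotoxic reference compound wells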
Ba/F3 V617F tox: reduce viability of Ba/F3 cells dependent on JAK2V617F. Ba/F3 EpoR-JAK2V617F viability, ATP luminescence. inhibition, % at 5.6 µM. hit rate 1.1% among 220,000;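 active = inhibition above the campaign mean plus 3 SD over all tested compounds, cut at about 24% in these data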;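 also: cytokine-independent growth of Ba/F3 cells driven by EpoR plus mutant JAK2; 0% = DMSO-treated cells and 100% = JAK inhibitor I control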
MT stabilize HCS: stabilizes microtubules in HeLa cells | HeLa tubulin immunostaining HCS, 24 h; share of cells brighter than vehicle mean+2SD | % tubulin-high responders, % at 10 µM | hit rate 0.83% among 200,000 | AID 2205;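 active = plate Z-score above 3 for both tubulin-high and condensed-nucleus cell shares, with cell loss under 80%, at 10 µM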;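 also: anti alpha tubulin signal scored within the nucleus-defined area of each cell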
BaF3 tox: counter-screen for JAK2V617F inhibitors: parental Ba/F3 viability inhibitors | CellTiter-Glo ATP luminescence | inhibition, % at 5.6 µM | hit rate 1.1% among 220,000 | AID 1486;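 active = inhibition above a per-campaign cutoff, the mean inhibition of all tested compounds plus 3 SD, cut at about 27% in these data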;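 also: 0% = DMSO wells and 100% = JAK Inhibitor I control wells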
KLF5 inh: suppresses KLF5 promoter-driven expression. DLD-1 KLF5 promoter-luciferase reporter, luminescence. inhibition, % at 5 µM. hit rate 0.23% among 290,000. AID 1700;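 active = inhibition above a per-plate limit of that plate's mean compound inhibition plus 3 SD, cut at about 60% in these data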;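 also: 0% = DMSO wells and 100% = LY294002 at 200 µM; higher means less KLF5 promoter-driven luciferase light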
bCat nuc transl: beta-catenin nuclear translocation modulation | nuclear translocation activity, % at 5 µM | AID 1665 | hit rate 0.3% among 190,000 | HeLa beta-catenin nuclear translocation, immunofluorescence imaging;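 active = nuclear translocation activity above 50% at 5 µM, with a well cell count of 50 or more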;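 also: per-cell ratio of nuclear to cytoplasmic median beta-catenin stain intensity; plate controls were DMSO negative control for no effect and GSK-3 inhibitor IX positive control for full effect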
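Read-out: Nuclear/cytoplasmic beta-catenin signal ratio, % activation | Assay system: Human HeLa cell line | Times: 24 h compound exposure at 37°C, 5% CO2 | Signal: Fluorescence imaging of beta-catenin antibody stain plus DAPI | Dosing: 5 µM primary, 0.02–20 µM confirmation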
KLF5 confirm: confirmation of KLF5 inhibitors; inhibition, % at 4 µM; shares compounds with KLF5 inh; DLD-1 KLF5 promoter firefly luciferase reporter, luminescence; hit rate 79% among 610; AID 1834;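 active = inhibition above a set limit taken from the earlier primary screen, cut at about 63% in these data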;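 also: 0% = DMSO wells and 100% = LY294002 at 200 µM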
IEC-6 tox-2: counter-screen for KLF5 inhibitors: cytotoxicity in rat IEC-6 cells; shares compounds with KLF5 inh; IEC-6 rat intestinal cells, viability luminescence; inhibition, % at 4 µM; hit rate 56% among 610; AID 1905; in the data active = inhibition above about 23%;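 also: cells exposed to compounds for 48 hours before viability read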
IEC-6 tox confirm: IEC-6 cytotoxicity, confirmation assay; AID 1907; hit rate 63% among 1,900; IEC-6 rat intestinal epithelial viability, luminescence; inhibition, % at 5 µM; shares compounds with IEC-6 tox-1;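 also: 0% = vehicle and 100% = reference cytotoxic drug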
The depositor's hits bear a star; nt = no result shown. An excerpt weighted towards active compounds, which were near 2.1% of everything screened. Rule as the data show it, unless noted: active = inhibition above about 22%; inactive = the rest.

SMILES	IEC-6 tox-1	Ba/F3 V617F tox	MT stabilize HCS	BaF3 tox	KLF5 inh	bCat nuc transl	IEC-6 tox confirm	others
O=C(c1ccc2c(c1)OCO2)N1CCC2(CC1)OCCO2	2	3	2	3	-4	5	nt
CC(=O)O[C@@]12CO[C@@H]1C[C@@H](O)[C@@]1(C)C(=O)[C@H](O)C3=C(C)[C@@H](OC(=O)[C@H](O)[C@@H](NC(=O)c4ccccc4)c4ccccc4)C[C@@](O)([C@@H](OC(=O)c4ccccc4)C12)C3(C)C (some centres not stated)	90*	nt	nt	nt	76*	nt	81*	KLF5 confirm=87*;IEC-6 tox-2=72*
CCCCC(CC)COCCCN=Cc1c(O)[nH]c(=S)[nH]c1=O (configuration not stated)	-2	5	nt	2	8	-1	nt
Cc1cc(C)c(C2=NOC(O)(C(F)(F)F)C2)c(=O)[nH]1 (configuration not stated)	1	-2	3	0	-16	0	nt
COC(=O)C(Cc1ccc(N(CCCl)CCCl)cc1)N=Cc1ccccc1O (configuration not stated)	90*	nt	nt	nt	-12	nt	78*
CC1C(OC(=O)CCC(=O)NC(C)(C)CO)O[C@H]2OC3(C)CC[C@H]4[C@H](C)CCC1C24OO3 (some centres not stated)	33*	nt	nt	nt	82*	nt	11	KLF5 confirm=85*;IEC-6 tox-2=23*
C/C1=C\[C@@H](C)C/C=C/[C@H]2[C@@H]3O[C@]3(C)[C@@H](C)[C@H]3[C@H](Cc4c[nH]c5ccccc45)NC(=O)[C@]32C(=O)/C=C/C(=O)[C@@H]1O	91*	65*	4	63*	-7	-2	66*
C[C@H]1[C@H](OC(=O)CCC(=O)NCc2ccc(C(=O)O)cc2)O[C@@H]2O[C@@]3(C)CC[C@H]4[C@H](C)CC[C@@H]1C24OO3	24*	nt	nt	nt	80*	nt	21	KLF5 confirm=84*;IEC-6 tox-2=26*
COc1ccc2c3c1OC1C(O)C=CC4C(C2)[N+](C)(C)CCC341 (configuration not stated)	1	nt	nt	nt	-34	nt	nt
CC1(C)CN2C(c3ccc(Cl)cc3)N2C1 (configuration not stated)	-3	-4	1	1	-57	nt	nt
CCN1/C(=C\C=C\C2=[N+](CC)c3ccccc3C2(C)C)C(C)(C)c2ccccc21	64*	99*	81	93*	84*	nt	70*	KLF5 confirm=104*;IEC-6 tox-2=64*
CC(C)CC(NC(=O)CCCNC(=O)CCC(=O)OC1O[C@H]2OC3(C)CC[C@H]4[C@H](C)CCC(C1C)C24OO3)C(=O)O (some centres not stated)	30*	nt	nt	nt	82*	nt	23*	KLF5 confirm=82*;IEC-6 tox-2=20
CN(C)CCOC(=O)c1cn(Cc2ccccc2)c2ccccc12	0	-3	8	11	-14	2	nt
COc1ccc(CNCCc2c[nH]c3ccccc23)c(OC)c1C	14	nt	nt	nt	-15	nt	nt
CCCCN=C[C@]12CCC(O)CC1(O)CCC1[C@@H]2CC[C@]2(C)[C@H](C3C=CC(=O)O3)CCC12O (some centres not stated)	-3	nt	nt	nt	106*	nt	nt	KLF5 confirm=105*;IEC-6 tox-2=-1
O=C(Cc1ccccc1)OCCNC(=O)c1cccnc1	2	2	3	4	-30	1	nt
CP(=O)(Nc1ccccc1)C(Cl)(Cl)Cl (configuration not stated)	5	3	4	4	-25	-2	nt
O=C1CN=C(c2ccc[nH]2)c2cc(Cl)ccc2N1	31*	54*	nt	37*	4	1	22
C/C=C(\C)C(=O)N[C@@H](c1ccccc1)[C@@H](O)C(=O)O[C@H]1C[C@@]2(O)[C@@H](OC(=O)c3ccccc3)C3[C@](C)(C(=O)[C@H](OC(C)=O)C(=C1C)C2(C)C)[C@@H](O)C[C@H]1OC[C@@]31OC(C)=O (some centres not stated)	88*	nt	nt	nt	64*	nt	72*	KLF5 confirm=88*;IEC-6 tox-2=78*
CC1=CC2/C=C(\C)CCC(O)C(O)/C=C/C(=O)C23C(=O)NC(CC(C)C)C3C1C (configuration not stated)	39*	89*	34	49*	-11	5	29*
Nc1cc(Cl)c2nonc2c1[N+](=O)[O-]	69*	47*	3	2	14	5	30*
C/C(=N\N1CCCCC1)c1c(O)[nH]c(=O)[nH]c1=O	-3	-4	8	1	-6	10	nt
COc1ccc(CNC(=O)CCC(=O)N2C[C@H]3C[C@H](C2)c2cccc(=O)n2C3)cc1OC	4	nt	nt	nt	-5	nt	nt
C[C@]12CCC(=O)CC1CCC1C2CC[C@]2(C)C(OC(=O)CCC(=O)O)CCC12 (some centres not stated)	4	nt	nt	nt	-17	nt	nt
O=C(Nc1ccc(Cl)cc1)Nc1nccs1	68*	85*	46*	79*	24	44	60*
SMILES	IEC-6 tox-1	Ba/F3 V617F tox	MT stabilize HCS	BaF3 tox	KLF5 inh	bCat nuc transl	IEC-6 tox confirm	others
COc1cc(CN=C(C)c2c(O)n(C)c(=O)n(C)c2=O)cc(OC)c1	6	4	nt	1	17	-2	nt
C[n+]1c(-c2ccccc2)c2cc(N)ccc2c2ccc(N)cc21	-1	nt	nt	nt	108*	nt	nt	KLF5 confirm=86*;IEC-6 tox-2=-9
O=C(Nc1nccs1)C(Cl)(Cl)Cl	-2	2	2	5	-1	1	nt
CCC(=NCCOc1ccc(Cl)cc1)c1c(O)n(C)c(=O)n(C)c1=O	-6	-2	4	2	-7	nt	nt
CCC(C)NC(=O)CCC(=O)OC1O[C@H]2OC3(C)CC[C@H]4[C@H](C)CCC(C1C)C24OO3 (some centres not stated)	35*	nt	nt	nt	84*	nt	23*
COc1cccc(OC)c1C1=NCC(=O)Nc2c1oc1ccc(Br)cc21	34*	75*	14*	39*	35	1	57*
Nc1ccc2ccc3cccc[n+]3c2c1	-4	nt	nt	nt	-16	nt	nt
CCC(C)C1NC(=O)C(C(C)=O)=C1O (configuration not stated)	nt	nt	nt	nt	nt	-1	nt
CNCCc1c[nH]c2ccccc12	5	-1	4	4	-22	-1	nt
COC(=O)COc1ccc(/C=C2\C(=O)NC(=S)N(c3ccc(C)cc3)C2=O)cc1OC	1	nt	nt	nt	-18	nt	nt
CC[n+]1c(/C=C/C=C/c2ccc(N(C)C)cc2)sc2ccccc21	37*	99*	nt	92*	23	2	58*
